Laboratory results published in ChEMBL document CHEMBL4823286, “Synthesis and evaluation of novel 2,4-diaminopyrimidines bearing a sulfoxide moiety as anaplastic lymphoma kinase (ALK) inhibition agents” (Bioorg Med Chem Lett, 2021).

Key:
BaF3 = test: Antiproliferative activity against mouse BaF3 cells overexpressing ALK assessed as inhibition of cell proliferation measured by CCK8 assay; type: functional, cell-based
Outline: (§1)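 Cell proliferation inhibition; IC50 given as mean ± SD of three independent experiments.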

NCI-H2228 = test: Antiproliferative activity against human NCI-H2228 cells assessed as inhibition of cell proliferation measured by CCK8 assay; type: functional, cell-based; outline: as §1

CC[S+]([O-])c1cc(F)ccc1Nc1nc(Nc2ccc(N3CCCN(C)CC3)cc2OC)ncc1Cl (configuration not stated) was tested, and the IC50 (BaF3) was 26.7 nM and the IC50 (NCI-H2228) was 64.5 nM.
